# Experimental data gathered from unrelated publications.
# Compare with care: the assays were run in different laboratories.
# Target: Mitogen-activated protein kinase 3 (MAPK3, Homo sapiens, UniProt P27361)
SMILES,test,system,setting,quantity,result
COc1cc2ncnc(Nc3ccc(Oc4ccccc4)c(C)c3C)c2cc1OC,"enzyme activity, inhibitor",,1 µM,inhibition,0%
CCN1CCC2(CC1)NC(=O)c1c(c3ccc(Cl)c(Cl)c3n1C)C2C#N (racemic),"thermal stability, DSF",,10 µM,ΔTm,0 °C
CC(C)(C)c1nc(-c2cccc(NS(=O)(=O)c3c(F)cccc3F)c2F)c(-c2ccnc(N)n2)s1,"enzyme activity, inhibitor, radiometric",,1 µM,remaining activity,92%
COc1cc(/C=C/C(=O)CC(=O)/C=C/c2ccc(O)c(OC)c2)ccc1O,"enzyme activity, inhibitor",,1 µM,activity vs control,94%
Cc1nc(N2CC[C@@H](O)C2)ncc1-c1cc(C(F)(F)F)cc2[nH]ncc12,"binding, competition with immobilised ligand",,1 µM,remaining binding,100%
Cn1c2c(Cl)c(Cl)ccc2c2cc[nH]c(=O)c21,"thermal stability, DSF",,10 µM,ΔTm,-0.4 °C
Cc1cc(C)c(-n2ccn3nc(-c4cccnc4)cc23)cc1NC(=O)c1cc(C#N)cc(S(F)(F)(F)(F)F)c1,"cell-free assay, competition with immobilised ligand",,0.1 µM,remaining binding,95.2%
CC(C)(O)[C@H]1CC[C@H](Nc2ccc3ncc(-c4cccc(C(F)(F)F)c4)n3n2)CC1,"enzyme activity, inhibitor",,1 µM,remaining activity,94%
Cn1c(=O)n(-c2ccc(C(C)(C)C#N)cc2)c2c3cc(-c4cnc5ccccc5c4)ccc3ncc21,"enzyme activity, inhibitor",,10 µM,remaining activity,106%
CCN1CCN(Cc2ccc(NC(=O)c3ccc(C)c(/C=C/c4cnc5[nH]ccc5c4OC)c3)cc2C(F)(F)F)CC1,"target engagement in cells, inhibitor, chemoproteomics",A-375,0.5 µM,inhibition,-18.7%
Cn1c2c(c3ccc(Cl)c(Cl)c31)C(C#N)C(C)(C)NC2=O (stereo not shown),"thermal stability, DSF",,10 µM,ΔTm,0.1 °C
COc1cc(Nc2cnc(C#N)c(O[C@H](C)CN(C)C)n2)ncc1-c1cnn(C)c1,"enzyme activity, inhibitor, radiometric",,10 µM,remaining activity,71%
Nc1nc(NC2CCCCC2)sc1C(=O)c1ccccc1,"enzyme activity, inhibitor",,10 µM,remaining activity,20%
Cn1c2c(c3ccc(Cl)c(Cl)c31)C(C#N)C1(CCOCC1)NC2=O (stereo not shown),"thermal stability, DSF",,10 µM,ΔTm,0.1 °C
N#CC(=C(N)Sc1ccc(N)cc1)c1ccccc1C(F)(F)F,cell-free assay,,0.5 µM,remaining signal,116%
Nc1cnc(N2CCc3cc(S(=O)(=O)Nc4c(F)cc(Cl)cc4F)cc(N4CCCC4=O)c32)nc1,"cell-free assay, competition with immobilised ligand",,1 µM,remaining binding,91%
FC(F)(F)Oc1cccc(-c2cnc3ccc(-c4ccncc4)nn23)c1,"enzyme activity, inhibitor, radiometric",,5 µM,activity vs control,82%
CCCS(=O)(=O)Nc1ccc(F)c(C(=O)c2c[nH]c3ncc(-c4ccc(Cl)cc4)cc23)c1F,"enzyme activity, inhibitor",,1 µM,inhibition,< 20%
O=C(N[C@H]1CCCCC/C=C\C2C[C@@]2(C(=O)O)NC(=O)[C@@H]2C[C@@H](Oc3ccncc3)CN2C1=O)OC1CCCC1 (stereo partly shown),"binding, competition with immobilised ligand",,1 µM,remaining binding,69%
CNc1cccc2cc(C(=O)Nc3ccc(C(=O)O)cc3)c(=O)[nH]c12,"enzyme activity, inhibitor",,10 µM,inhibition,1.9%
N#CC1(c2ccccn2)CCN(Cc2cc(C(=O)N3CCCC3)c(=O)n3ccccc23)CC1,"cell-free assay, competition with immobilised ligand",,1 µM,remaining binding,91%
c1nc2c(Nc3ccc4c(c3)OCCO4)nc(Nc3ccc4c(c3)OCCO4)nc2[nH]1,"enzyme activity, inhibitor",,10 µM,activity vs control,94%
Cc1ccc(C(=O)Nc2ccc(CN3CCN(C)CC3)c(C(F)(F)F)c2)cc1C#Cc1cnc2cccnn12,"enzyme activity, inhibitor",,23.5 nM,remaining activity,100%
N#CCCc1ccc2c(c1)-c1[nH]c3ccc([N+](=O)[O-])cc3c1CC(=O)N2,cell-free assay,,0.5 µM,remaining signal,95.1%
O=C(Nc1cnn(-c2csc(C(=O)NC3COC3)c2)c1)Nc1c(F)cccc1Cl,"enzyme activity, inhibitor",,5 µM,remaining activity,92.4%
Cn1c2c(c3ccccc31)C(C#N)C(C)(C)NC2=O (stereo not shown),"thermal stability, DSF",,10 µM,ΔTm,-0.4 °C
O=C(Nc1cccnn1)N1CCC(=Cc2cccc(Oc3ccc(C(F)(F)F)cn3)c2)CC1,"cell-free assay, competition with immobilised ligand",,1 µM,remaining binding,100%
O=C1Nc2ccc(Cl)cc2C1=Cc1cc(Cl)c(O)c(Cl)c1,cell-free assay,,0.5 µM,remaining signal,88.2%
CCN1CCN(Cc2ccc(NC(=O)c3ccc(C)c(Oc4ccnc5[nH]ccc45)c3)cc2C(F)(F)F)CC1,"target engagement in cells, inhibitor, chemoproteomics",A-375,50 nM,inhibition,-24.5%
COc1ccc2c(c1)O[C@H](c1ccc(OC)c(OC)c1)C[C@@H]2NC(=O)C1(c2ccc3c(c2)OC(F)(F)O3)CC1,"cell-free assay, competition with immobilised ligand",,1 µM,remaining binding,100%
COc1ccc(COc2ccc(Cc3cnc(N)nc3N)cc2OC)cc1,cell-free assay,,0.5 µM,remaining signal,99.1%
N#CC1c2c([nH]c3c(Cl)c(Cl)ccc23)C(=O)NC12CCCCC2 (racemic),"thermal stability, DSF",,10 µM,ΔTm,0.1 °C
O=C1NC(=O)c2cc(Nc3ccc(F)cc3)c(Nc3ccc(F)cc3)cc21,cell-free assay,,0.5 µM,remaining signal,86.1%
O=C(NC[C@@H]1[C@H]2CN(C(=O)OCc3cc(C(F)(F)F)cc(C(F)(F)F)c3)C[C@@H]12)c1ccc2[nH]nnc2c1,"cell-free assay, competition with immobilised ligand",,1 µM,remaining binding,100%
